Experimental data taken from ChEMBL document CHEMBL1152599, “Synthesis and in vitro activities of new anticancer duplex drugs linking 2'-deoxy-5-fluorouridine (5-FdU) with 3'-C-ethynylcytidine (ECyd) via a phosphodiester bonding” (2009).

Experiments:
Format in all cases: functional
RXF 393 = assay: Anticancer activity against human RXF393 cells after 48 hrs by sulforhodamine B assay; conditions: RXF 393, 48 h
Outline: (§1)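 NCI 60-cell-line anticancer screen. Each compound is tested at a minimum of five concentrations in 10-fold dilutions with 48 h drug exposure. Cell viability/growth is estimated by sulforhodamine B protein staining. GI50 is the log10 molar concentration giving 50% growth inhibition, read from the dose-response curves and mean graphs of the NCI data screening report. TGI was taken from double screens.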

SK-MEL-5 = assay: Anticancer activity against human SK-MEL-5 cells after 48 hrs by sulforhodamine B assay; conditions: SK-MEL-5, 48 h; outline: as §1
CCRF-CEM = assay: Anticancer activity against human CCRF-CEM cells after 48 hrs by sulforhodamine B assay; outline: as §1
ACHN = assay: Anticancer activity against human ACHN cells after 48 hrs by sulforhodamine B assay; outline: as §1
SN12C = assay: Anticancer activity against human SN12C cells after 48 hrs by sulforhodamine B assay; outline: as §1
SNB-75 = assay: Anticancer activity against human SNB75 cells after 48 hrs by sulforhodamine B assay; conditions: SNB-75, 48 h
Outline: (§2)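 Tested in the NCI 60-human-tumour-cell-line screen. Compounds were applied at a minimum of five concentrations in 10-fold dilutions with 48 h exposure. Cell growth was estimated by sulforhodamine B protein staining. GI50 (log10 of molar concentration giving 50% growth inhibition) and TGI were read from the data sheets, dose-response curves and mean graphs. Some cell lines were screened twice.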

U-251 = assay: Anticancer activity against human U251 cells after 48 hrs by sulforhodamine B assay; conditions: U-251, 48 h; outline: as §2
SF-539 = assay: Anticancer activity against human SF539 cells after 48 hrs by sulforhodamine B assay; conditions: SF-539, 48 h; outline: as §1
DU-145 = assay: Anticancer activity against human DU145 cells after 48 hrs by sulforhodamine B assay; conditions: DU-145, 48 h; outline: as §1
KM12 = assay: Anticancer activity against human KM12 cells after 48 hrs by sulforhodamine B assay; conditions: KM12, 48 h; outline: as §1
IGROV-1 = assay: Anticancer activity against human IGROV1 cells after 48 hrs by sulforhodamine B assay; conditions: IGROV-1, 48 h; outline: as §1
HCT-116 = assay: Anticancer activity against human HCT116 cells after 48 hrs by sulforhodamine B assay; conditions: HCT-116, 48 h; outline: as §1
T47D = assay: Anticancer activity against human T47D cells after 48 hrs by sulforhodamine B assay; outline: as §2
LOX IMVI = assay: Anticancer activity against human LOXIMVI cells after 48 hrs by sulforhodamine B assay; outline: as §1
SF-268 = assay: Anticancer activity against human SF268 cells after 48 hrs by sulforhodamine B assay; conditions: SF-268, 48 h; outline: as §1
NCI-H460 = assay: Anticancer activity against human NCI-H460 cells after 48 hrs by sulforhodamine B assay; conditions: NCI-H460, 48 h; outline: as §1
UO-31 = assay: Anticancer activity against human UO31 cells after 48 hrs by sulforhodamine B assay; conditions: UO-31, 48 h; outline: as §2
NCI-H322M = assay: Anticancer activity against human NCI-H322M cells after 48 hrs by sulforhodamine B assay; outline: as §1
TK-10 = assay: Anticancer activity against human TK10 cells after 48 hrs by sulforhodamine B assay; conditions: TK-10, 48 h; outline: as §2
K562 = assay: Anticancer activity against human K562 cells after 48 hrs by sulforhodamine B assay; conditions: K562, 48 h; outline: as §1
MDA-MB-435 = assay: Anticancer activity against human MDA-MB-435 cells after 48 hrs by sulforhodamine B assay; conditions: MDA-MB-435, 48 h; outline: as §1
SK-MEL-28 = assay: Anticancer activity against human SK-MEL-28 cells after 48 hrs by sulforhodamine B assay; conditions: SK-MEL-28, 48 h; outline: as §1
PC-3 = assay: Anticancer activity against human PC3 cells after 48 hrs by sulforhodamine B assay; conditions: PC-3, 48 h; outline: as §1
HOP-62 = assay: Anticancer activity against human HOP62 cells after 48 hrs by sulforhodamine B assay; conditions: HOP-62, 48 h; outline: as §1
NCI-H226 = assay: Anticancer activity against human NCI-H226 cells after 48 hrs by sulforhodamine B assay; conditions: NCI-H226, 48 h; outline: as §1
SK-MEL-2 = assay: Anticancer activity against human SK-MEL-2 cells after 48 hrs by sulforhodamine B assay; conditions: SK-MEL-2, 48 h; outline: as §1
HCC 2998 = assay: Anticancer activity against human HCC2998 cells after 48 hrs by sulforhodamine B assay; conditions: HCC 2998, 48 h; outline: as §1
A549 = assay: Anticancer activity against human A549 cells after 48 hrs by sulforhodamine B assay; conditions: A549, 48 h; outline: as §1
NCI/ADR-RES = assay: Anticancer activity against human NCI/ADR-RES cells after 48 hrs by sulforhodamine B assay; outline: as §1
OVCAR-5 = assay: Anticancer activity against human OVCAR5 cells after 48 hrs by sulforhodamine B assay; conditions: OVCAR-5, 48 h; outline: as §1
[1] = Anticancer activity against human […] cells after 48 hrs by sulforhodamine B assay; outline: as §1
A498 = assay: Anticancer activity against human A498 cells after 48 hrs by sulforhodamine B assay; conditions: A498, 48 h; outline: as §1
786-0 = assay: Anticancer activity against human 786-0 cells after 48 hrs by sulforhodamine B assay; conditions: 786-0, 48 h; outline: as §1
COLO 205 = assay: Anticancer activity against human COLO205 cells after 48 hrs by sulforhodamine B assay; conditions: COLO 205, 48 h; outline: as §1
OVCAR-4 = assay: Anticancer activity against human OVCAR4 cells after 48 hrs by sulforhodamine B assay; conditions: OVCAR-4, 48 h; outline: as §1
SF-295 = assay: Anticancer activity against human SF295 cells after 48 hrs by sulforhodamine B assay; conditions: SF-295, 48 h; outline: as §1
M14 = assay: Anticancer activity against human M14 cells after 48 hrs by sulforhodamine B assay; conditions: M14, 48 h; outline: as §1
SW-620 = assay: Anticancer activity against human SW620 cells after 48 hrs by sulforhodamine B assay; conditions: SW-620, 48 h; outline: as §2
UACC-62 = assay: Anticancer activity against human UACC62 cells after 48 hrs by sulforhodamine B assay; conditions: UACC-62, 48 h; outline: as §2
CAKI-1 = assay: Anticancer activity against human Caki1 cells after 48 hrs by sulforhodamine B assay; conditions: CAKI-1, 48 h; outline: as §1
HL-60 = assay: Anticancer activity against human HL-60(TB) cells after 48 hrs by sulforhodamine B assay; conditions: HL-60, 48 h
Outline: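 NCI 60-cell-line anticancer screen. Drugs tested at a minimum of five concentrations at 10-fold dilutions with 48 h exposure. Cell growth estimated by sulforhodamine B protein assay. GI50 is log10 of the molar concentration giving 50% growth inhibition, read from the screening data sheet, dose-response curves and mean graphs.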

MDA-MB-231 = assay: Anticancer activity against human MDA-MB-231 cells after 48 hrs by sulforhodamine B assay; conditions: MDA-MB-231, 48 h; outline: as §1
NCI-H522 = assay: Anticancer activity against human NCI-H522 cells after 48 hrs by sulforhodamine B assay; conditions: NCI-H522, 48 h; outline: as §1
HCT-15 = assay: Anticancer activity against human HCT15 cells after 48 hrs by sulforhodamine B assay; conditions: HCT-15, 48 h; outline: as §1
OVCAR-8 = assay: Anticancer activity against human OVCAR8 cells after 48 hrs by sulforhodamine B assay; conditions: OVCAR-8, 48 h; outline: as §1
Malme-3M = assay: Anticancer activity against human MALME-3M cells after 48 hrs by sulforhodamine B assay; outline: as §1
BT-549 = assay: Anticancer activity against human BT549 cells after 48 hrs by sulforhodamine B assay; conditions: BT-549, 48 h; outline: as §1
HOP-92 = assay: Anticancer activity against human HOP92 cells after 48 hrs by sulforhodamine B assay; conditions: HOP-92, 48 h; outline: as §1
SNB-19 = assay: Anticancer activity against human SNB19 cells after 48 hrs by sulforhodamine B assay; conditions: SNB-19, 48 h; outline: as §1
SK-OV-3 = assay: Anticancer activity against human SKOV3 cells after 48 hrs by sulforhodamine B assay; conditions: SK-OV-3, 48 h; outline: as §1
HT-29 = assay: Anticancer activity against human HT-29 cells after 48 hrs by sulforhodamine B assay; conditions: HT-29, 48 h; outline: as §1
SR = assay: Anticancer activity against human SR cells after 48 hrs by sulforhodamine B assay; outline: as §2
MDA-N = assay: Anticancer activity against human MDA-N cells after 48 hrs by sulforhodamine B assay; outline: as §1
UACC-257 = assay: Anticancer activity against human UACC257 cells after 48 hrs by sulforhodamine B assay; conditions: UACC-257, 48 h; outline: as §2
MOLT-4 = assay: Anticancer activity against human MOLT4 cells after 48 hrs by sulforhodamine B assay; conditions: MOLT-4, 48 h; outline: as §1
[2] = Anticancer activity against human Hs 578T cells after 48 hrs by sulforhodamine B assay; outline: as §1
NCI-H23 = assay: Anticancer activity against human NCI-H23 cells after 48 hrs by sulforhodamine B assay; conditions: NCI-H23, 48 h; outline: as §1
MCF7 = assay: Anticancer activity against human MCF7 cells after 48 hrs by sulforhodamine B assay; conditions: MCF7, 48 h; outline: as §1
EKVX = assay: Anticancer activity against human EKVX cells after 48 hrs by sulforhodamine B assay; outline: as §1
OVCAR-3 = assay: Anticancer activity against human OVCAR-3 cells after 48 hrs by sulforhodamine B assay; conditions: OVCAR-3, 48 h; outline: as §1

O=c1[nH]c(=O)n([C@H]2C[C@H](O)[C@@H](CO)O2)cc1F [FLOXURIDINE]
GI50 (RXF 393): 3980 nM
GI50 (SK-MEL-5): 200 nM
GI50 (CCRF-CEM): 6.31 nM
GI50 (ACHN): 31.6 nM
GI50 (SN12C): 200 nM
GI50 (SNB-75): 200 nM
GI50 (U-251): 126 nM
GI50 (SF-539): 3.98 nM
GI50 (DU-145): 251 nM
GI50 (KM12): 6310 nM
GI50 (IGROV-1): 2510 nM
GI50 (HCT-116): 126 nM
GI50 (T47D): 1260 nM
GI50 (LOX IMVI): 25.1 nM
GI50 (SF-268): 12.6 nM
GI50 (NCI-H460): 2 nM
GI50 (UO-31): 126 nM
GI50 (NCI-H322M): 501 nM
GI50 (TK-10): 5010 nM
GI50 (K562): 794 nM
GI50 (MDA-MB-435): 3160 nM
GI50 (SK-MEL-28): 2000 nM
GI50 (PC-3): 316 nM
GI50 (HOP-62): 25.1 nM
GI50 (NCI-H226): 10000 nM
GI50 (SK-MEL-2): 10000 nM
GI50 (HCC 2998): 1 nM
GI50 (A549): 12.6 nM
GI50 (NCI/ADR-RES): 1260 nM
GI50 (OVCAR-5): 6310 nM
GI50 [1]: 794 nM
GI50 (A498): 1260 nM
GI50 (786-0): 100 nM
GI50 (COLO 205): 1580 nM
GI50 (OVCAR-4): 10000 nM
GI50 (SF-295): 39.8 nM
GI50 (M14): 158 nM
GI50 (SW-620): 10000 nM
GI50 (UACC-62): 39.8 nM
GI50 (CAKI-1): 31.6 nM
GI50 (HL-60): 200 nM
GI50 (MDA-MB-231): 3980 nM
GI50 (NCI-H522): 2510 nM
GI50 (HCT-15): 2000 nM
GI50 (OVCAR-8): 126 nM
GI50 (Malme-3M): 7940 nM
GI50 (BT-549): 1000 nM
GI50 (HOP-92): 794 nM
GI50 (SNB-19): 2000 nM
GI50 (SK-OV-3): 2000 nM
GI50 (HT-29): 2510 nM
GI50 (SR): 12.6 nM
GI50 (MDA-N): 1260 nM
GI50 (UACC-257): 3160 nM
GI50 (MOLT-4): 39.8 nM
GI50 [2]: 3980 nM
GI50 (NCI-H23): 501 nM
GI50 (MCF7): 6.31 nM
GI50 (EKVX): 10000 nM
GI50 (OVCAR-3): 2510 nM
